Data on 8 compounds can be found in ChEMBL document CHEMBL1157383, “Antiproliferative oleanane saponins from Meryta denhamii” (J Nat Prod, 2008).

The test system of experiment [1] is J774.A1. Description: Antiproliferative activity against mouse J774.A1 cells after 72 hrs by MTT conversion assay. The format is cell-based. The note with it: J774.A1, 72 h. The method in brief:
(§1)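 Cells (3.4 × 10^4) plated in 96-well plates and left to adhere 2 h at 37 °C, 5% CO2/95% air; medium replaced, 1:4 serial dilutions of compound added, incubated 72 h. Viability by MTT conversion, OD read at 620 nm; % dead cells = 100 − (OD treated/OD control) × 100. 6-mercaptopurine serial dilutions run in some experiments.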
Background: Tetrazolium assays rely on reduction of a dye to a coloured formazan, in cell work by metabolically active cells.

Experiment [2] has as its system HEK293. Description: Antiproliferative activity against human HEK293 cells after 72 hrs by MTT conversion assay. The format is cell-based. Particulars: HEK293, 72 h. The method in brief: as §1
Experiment [3] concerns WEHI-164. Kind of experiment: Antiproliferative activity against mouse WEHI164 cells after 72 hrs by MTT conversion assay. The format is functional, cell-based. Particulars: WEHI-164, 72 h. In a few lines:
as §1

Molecules are shown by their SMILES.

A word on the IC50: it is the midpoint of a concentration-inhibition curve. Read a high IC50 as lower potency. For the compound `C[C@@H]1O[C@@H](O[C@H]2[C@H](O)[C@@H](O)[C@H](OC[C@H]3O[C@@H](OC(=O)[C@]45CCC(C)(C)C[C@H]4C4=CC[C@@H]6[C@@]7(C)CC[C@H](O[C@H]8OC[C@H](O)[C@H](O[C@@H]9O[C@H](CO)[C@@H](O[C@@H]%10O[C@H](CO)[C@@H](O)[C@H](O)[C@H]%10O)[C@H](O)[C@H]9O)[C@H]8O)C(C)(C)[C@@H]7CC[C@@]6(C)[C@]4(C)CC5)[C@H](O)[C@@H](O)[C@@H]3O)O[C@@H]2CO)[C@H](O)[C@H](O)[C@H]1O`, in experiment [1], half-maximal inhibition (IC50) required 3000 nM.
Regarding `CC1(C)CC[C@]2(C(=O)O[C@@H]3O[C@H](CO)[C@@H](O)[C@H](O)[C@H]3O)[C@H](O)C[C@]3(C)C(=CC[C@@H]4[C@@]5(C)CC[C@H](O[C@@H]6O[C@H](C(=O)O)[C@@H](O)[C@H](O)[C@H]6O[C@@H]6O[C@H](CO)[C@@H](O)[C@H](O)[C@H]6O)C(C)(C)[C@@H]5CC[C@]43C)[C@@H]2C1`, the IC50 in experiment [1] is 190 nM; in experiment [2], 230 nM; in experiment [3], 340 nM.
In the case of `C[C@@H]1O[C@@H](O[C@H]2[C@H](O)[C@@H](O)[C@H](OC[C@H]3O[C@@H](OC(=O)[C@]45CCC(C)(C)C[C@H]4C4=CC[C@@H]6[C@@]7(C)CC[C@H](O[C@H]8OC[C@H](O)[C@H](O[C@@H]9O[C@H](CO)[C@@H](O)[C@H](O)[C@H]9O)[C@H]8O)C(C)(C)[C@@H]7CC[C@@]6(C)[C@]4(C)CC5)[C@H](O)[C@@H](O)[C@@H]3O)O[C@@H]2CO)[C@H](O)[C@H](O)[C@H]1O`, the results for the IC50 in experiment [1] and in experiment [3] were 3600 nM and 7000 nM, respectively.
Compound `C[C@@H]1O[C@@H](O[C@H]2[C@H](O)[C@@H](O)[C@H](OC[C@H]3O[C@@H](OC(=O)[C@]45CCC(C)(C)C[C@H]4C4=CC[C@@H]6[C@@]7(C)CC[C@H](O[C@@H]8O[C@H](C(=O)O)[C@@H](O)[C@H](O)[C@H]8O[C@@H]8O[C@H](CO)[C@@H](O)[C@H](O)[C@H]8O)C(C)(C)[C@@H]7CC[C@@]6(C)[C@]4(C)CC5)[C@H](O)[C@@H](O)[C@@H]3O)O[C@@H]2CO)[C@H](O)[C@H](O)[C@H]1O` showed an IC50 in experiment [1] of 6900 nM.
As to `C[C@@H]1O[C@@H](O[C@H]2[C@H](O)[C@@H](O)[C@H](OC[C@H]3O[C@@H](OC(=O)[C@]45CCC(C)(C)C[C@H]4C4=CC[C@@H]6[C@@]7(C)CC[C@H](O[C@H]8OC[C@H](O)[C@H](O)[C@H]8O)C(C)(C)[C@@H]7CC[C@@]6(C)[C@]4(C)CC5)[C@H](O)[C@@H](O)[C@@H]3O)O[C@@H]2CO)[C@H](O)[C@H](O)[C@H]1O`, the IC50 came to 2500 nM in experiment [1] and 3400 nM in experiment [3].
Consider `C[C@@H]1O[C@@H](O[C@H]2[C@H](O)[C@@H](O)[C@H](O[C@@H]3[C@@H](O)[C@H](OC[C@H]4O[C@@H](OC(=O)[C@]56CCC(C)(C)C[C@H]5C5=CC[C@@H]7[C@@]8(C)CC[C@H](O[C@H]9OC[C@H](O)[C@H](O[C@@H]%10O[C@H](CO)[C@@H](O[C@@H]%11O[C@H](CO)[C@@H](O)[C@H](O)[C@H]%11O)[C@H](O)[C@H]%10O)[C@H]9O)C(C)(C)[C@@H]8CC[C@@]7(C)[C@]5(C)C[C@H]6O)[C@H](O)[C@@H](O)[C@@H]4O)O[C@H](CO)[C@H]3O)O[C@@H]2CO)[C@H](O)[C@H](O)[C@H]1O`, for which the values for the IC50 in experiment [1], in experiment [2] and in experiment [3] were 320 nM, 1300 nM and 1700 nM, respectively.
With `CC1(C)CC[C@]2(C(=O)O[C@@H]3O[C@H](CO)[C@@H](O)[C@H](O)[C@H]3O)CC[C@]3(C)C(=CC[C@@H]4[C@@]5(C)CC[C@H](O[C@H]6OC[C@H](O)[C@H](O[C@@H]7O[C@H](CO)[C@@H](O)[C@H](O)[C@H]7O)[C@H]6O)C(C)(C)[C@@H]5CC[C@]43C)[C@@H]2C1`, the IC50 amounted to 3900 nM in experiment [1] and 4600 nM in experiment [3].
`C[C@@H]1O[C@@H](O[C@H]2[C@H](O)[C@@H](O)[C@H](O[C@@H]3[C@@H](O)[C@H](OC[C@H]4O[C@@H](OC(=O)[C@]56CCC(C)(C)C[C@H]5C5=CC[C@@H]7[C@@]8(C)CC[C@H](O[C@H]9OC[C@H](O)[C@H](O[C@@H]%10O[C@H](CO)[C@@H](O[C@@H]%11O[C@H](CO)[C@@H](O)[C@H](O)[C@H]%11O)[C@H](O)[C@H]%10O)[C@H]9O)C(C)(C)[C@@H]8CC[C@@]7(C)[C@]5(C)CC6)[C@H](O)[C@@H](O)[C@@H]4O)O[C@H](CO)[C@H]3O)O[C@@H]2CO)[C@H](O)[C@H](O)[C@H]1O` came in with an IC50 in experiment [1] of 9000 nM.
